The results in this text go back to ChEMBL document CHEMBL3588826, “Chimeric derivatives of functionalized amino acids and α-aminoamides: compounds with anticonvulsant activity in seizure models and inhibitory actions on central, peripheral, and cardiac isoforms of voltage-gated sodium channels” (Bioorg Med Chem, 2015).

Activity calls are given as the source filed them. No cut-off for these calls is given here.

For data set [1], the target named is Sodium channel protein type 9 subunit alpha (Homo sapiens) (UniProt Q15858). The data set is described as follows: Inhibition of human Nav1.7 expressed in HEK293 cells assessed as half-maximal voltage for steady state activation at 10 uM by whole cell patch-clamp electrophysiology (reference value: -27.13 +/-4.01 mV). In kind it is cell-based. On the technique in general: In patch-clamp work, channel activity is measured electrically.

For data set [2], the target named is Sodium channel protein type 1 subunit alpha (Homo sapiens) (UniProt P35498). The data set is described as follows: Frequency-dependent inhibition of human Nav1.1 expressed in HEK293 cells assessed as current amplitude at 10 uM by whole cell patch-clamp electrophysiology. The class given is cell-based. The gist of the method:
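Stable HEK293 lines expressing hNav1.1, rNav1.3, hNav1.7 or hNav1.5 were recorded by whole-cell voltage clamp at room temperature, with 10 μM compound versus 0.1% DMSO. A 30-pulse train was applied, and the read-out was the fraction of current remaining at the last pulse normalized to the first. Nav1.5 used hyperpolarized protocols.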

The species named for data set [3] is Rattus norvegicus. The data set is described as follows: Effect on steady state activation of voltage-gated sodium channel in rat embryonic cortical neurons at 10 uM by whole cell patch-clamp electrophysiology. The method, boiled down: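 Rat embryonic day 19 cortical neurons, cultured 7–10 days, were whole-cell voltage-clamped at room temperature with 1–2 MΩ electrodes, with compound at 10 μM and 0.1% DMSO as control. Fast inactivation: 500 ms prepulses, then a test pulse. Activation: conductance G = I/(Vm − Vrev). V1/2 and k came from Boltzmann fits to individual cells, averaged (mean ± SEM), 5–7 cells per condition.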

Data set [4] has as its system Rattus norvegicus. The data set is described as follows: Anticonvulsant activity in po dosed albino Sprague-Dawley rat measured at 2 hrs by maximal electroshock seizure test. In kind it is functional. The gist of the method: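 Screened under the NIH anticonvulsant program in male albino Carworth Farms No. 1 mice (ip) and male albino Sprague-Dawley rats (ip or oral). Protection tested by maximal electroshock or 6 Hz (32 mA) psychomotor stimulation.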
For orientation: Protection in the maximal electroshock model is a classic sign of anticonvulsant action.

In data set [5] the target is T1, Sodium channel protein type 5 subunit alpha (Homo sapiens, UniProt Q14524). The data set can be described thus: Inhibition of human Nav1.5 expressed in HEK293 cells assessed as transition of channels to slow-inactivated state at 10 uM measured at -50 mV by whole cell patch-clamp electrophysiology. The class given is cell-based. Conditions: hek293, 10 µM. The method, boiled down: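 HEK293 cells stably expressing hNav1.1, rNav1.3, hNav1.7 or hNav1.5 were grown in DMEM with 10% FBS. Recordings were whole-cell voltage clamp at room temperature, with 10 μM compound versus 0.1% DMSO. Slow inactivation at −50 mV was calculated as 1 minus normalized peak INa. Nav1.5 used hyperpolarized protocols. Data are from 5–6 cells.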

The test system of data set [6] is Rattus norvegicus. The data set can be described thus: Anticonvulsant activity in ip dosed albino Sprague-Dawley rat measured at 2 hrs by maximal electroshock seizure test. The class given is functional. The gist of the method:
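Screened under the NIH Anticonvulsant Screening Program in male rodents, with mice and rats dosed ip and rats also dosed po. Maximal electroshock (MES) and 6 Hz (32 mA) psychomotor seizure tests were run.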

The target of data set [7] is T2, CYP2C8 (Homo sapiens, UniProt P10632).
T2 sequence (P10632 whole entry): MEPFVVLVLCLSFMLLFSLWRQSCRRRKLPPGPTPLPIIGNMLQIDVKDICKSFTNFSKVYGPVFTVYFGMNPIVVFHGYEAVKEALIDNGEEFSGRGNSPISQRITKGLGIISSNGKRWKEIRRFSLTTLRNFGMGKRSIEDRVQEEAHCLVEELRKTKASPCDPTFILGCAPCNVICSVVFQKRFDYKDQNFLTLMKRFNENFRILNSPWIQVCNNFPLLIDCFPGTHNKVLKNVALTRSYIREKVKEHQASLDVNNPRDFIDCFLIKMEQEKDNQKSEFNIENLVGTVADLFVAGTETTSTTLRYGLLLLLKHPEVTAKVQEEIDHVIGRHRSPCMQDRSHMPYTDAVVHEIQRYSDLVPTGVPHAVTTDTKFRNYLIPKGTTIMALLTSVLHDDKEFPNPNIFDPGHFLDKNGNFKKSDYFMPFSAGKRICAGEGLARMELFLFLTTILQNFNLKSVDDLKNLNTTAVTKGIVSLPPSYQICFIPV
The data set can be described thus: Time-dependent inhibition of human CYP2C8 measured after 30 mins preincubation period. In kind it is ADME. The gist of the method: (§1)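 Test compound at 10 μM against a human CYP450 panel (CYP1A2, 2B6, 2C8, 2C9, 2C19, 2D6, 3A4/5). Direct inhibition was measured, and time-dependent inhibition was measured after a 30-min preincubation.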

The species named for data set [8] is Rattus norvegicus. The data set can be described thus: Inhibition of voltage-gated sodium channel in rat embryonic cortical neurons assessed as decrease in fraction of current available at 10 uM measured at -50 mV by whole cell patch-clamp electrophysiology. The gist of the method: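 Embryonic cortical neurons were treated with 10 μM compound or 0.1% DMSO, whole-cell voltage clamp at room temperature. Slow inactivation was assessed at −50 mV, with the fraction inactivated taken as 1 minus the normalized INa. Student's t-test; 5–8 cells per condition.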

Data set [9] relates to CAD. The data set is described as follows: Inhibition of voltage-gated sodium channel in mouse CAD cells assessed as half-maximal voltage for steady state fast-inactivation at 10 uM by whole cell patch-clamp electrophysiology (reference value: -69.1 +/-3.6 mV). In kind it is cell-based. The gist of the method:
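CAD cells, whole-cell voltage clamp at room temperature. Prepulses from −120 to −10 mV in 10 mV steps for 500 ms, then a 0 mV, 20 ms test pulse. V1/2 from single-Boltzmann fits to individual cells, averaged (mean ± SEM). Compared with 0.1% DMSO by Student's t-test.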

Data set [10] concerns the target T1, Sodium channel protein type 5 subunit alpha. The data set can be described thus: Inhibition of human Nav1.5 expressed in HEK293 cells assessed as half-maximal voltage for steady state activation at 10 uM by whole cell patch-clamp electrophysiology (reference value: -55.71 +/-3.81 mV). In kind it is cell-based. Conditions: hek293, 10 µM.
A short description of data set [11]: Behavioural toxicity in po dosed albino Sprague-Dawley rat measured at 1 hr. The class given is organism-based. Conditions: in vivo.
The target in data set [12] is T3, Cytochrome P450 1A2 (Homo sapiens, UniProt P05177).
T3 sequence (P05177 whole entry): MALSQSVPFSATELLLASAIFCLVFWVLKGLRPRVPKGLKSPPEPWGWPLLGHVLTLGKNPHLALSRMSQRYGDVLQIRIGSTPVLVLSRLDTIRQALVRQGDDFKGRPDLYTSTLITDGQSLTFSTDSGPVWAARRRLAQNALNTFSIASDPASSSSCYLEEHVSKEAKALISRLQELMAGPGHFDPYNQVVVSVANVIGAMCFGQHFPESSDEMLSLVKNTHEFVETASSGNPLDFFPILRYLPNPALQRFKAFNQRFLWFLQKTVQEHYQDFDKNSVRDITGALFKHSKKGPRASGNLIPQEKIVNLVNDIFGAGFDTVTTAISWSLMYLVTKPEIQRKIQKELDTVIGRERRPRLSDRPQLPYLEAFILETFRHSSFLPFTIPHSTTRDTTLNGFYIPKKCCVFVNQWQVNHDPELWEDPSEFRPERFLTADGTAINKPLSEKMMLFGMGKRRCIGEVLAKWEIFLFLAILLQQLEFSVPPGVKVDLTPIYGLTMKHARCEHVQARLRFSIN
The data set is described as follows: Inhibition of human CYP1A2 at 10 uM. In kind it is ADME. The gist of the method:
as §1

Data set [13] can be described thus: Ratio of drug level in brain to plasma in Sprague-Dawley rat at 5 mg/kg, iv and 20 mg/kg, po measured after 6 hrs. In kind it is ADME, organism-based. Conditions: read-out: BPR. The gist of the method: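 Pharmacokinetics in Sprague-Dawley rats given a single iv dose of 5 mg/kg or an oral dose of 20 mg/kg.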

T1 sequence (Q14524 whole entry): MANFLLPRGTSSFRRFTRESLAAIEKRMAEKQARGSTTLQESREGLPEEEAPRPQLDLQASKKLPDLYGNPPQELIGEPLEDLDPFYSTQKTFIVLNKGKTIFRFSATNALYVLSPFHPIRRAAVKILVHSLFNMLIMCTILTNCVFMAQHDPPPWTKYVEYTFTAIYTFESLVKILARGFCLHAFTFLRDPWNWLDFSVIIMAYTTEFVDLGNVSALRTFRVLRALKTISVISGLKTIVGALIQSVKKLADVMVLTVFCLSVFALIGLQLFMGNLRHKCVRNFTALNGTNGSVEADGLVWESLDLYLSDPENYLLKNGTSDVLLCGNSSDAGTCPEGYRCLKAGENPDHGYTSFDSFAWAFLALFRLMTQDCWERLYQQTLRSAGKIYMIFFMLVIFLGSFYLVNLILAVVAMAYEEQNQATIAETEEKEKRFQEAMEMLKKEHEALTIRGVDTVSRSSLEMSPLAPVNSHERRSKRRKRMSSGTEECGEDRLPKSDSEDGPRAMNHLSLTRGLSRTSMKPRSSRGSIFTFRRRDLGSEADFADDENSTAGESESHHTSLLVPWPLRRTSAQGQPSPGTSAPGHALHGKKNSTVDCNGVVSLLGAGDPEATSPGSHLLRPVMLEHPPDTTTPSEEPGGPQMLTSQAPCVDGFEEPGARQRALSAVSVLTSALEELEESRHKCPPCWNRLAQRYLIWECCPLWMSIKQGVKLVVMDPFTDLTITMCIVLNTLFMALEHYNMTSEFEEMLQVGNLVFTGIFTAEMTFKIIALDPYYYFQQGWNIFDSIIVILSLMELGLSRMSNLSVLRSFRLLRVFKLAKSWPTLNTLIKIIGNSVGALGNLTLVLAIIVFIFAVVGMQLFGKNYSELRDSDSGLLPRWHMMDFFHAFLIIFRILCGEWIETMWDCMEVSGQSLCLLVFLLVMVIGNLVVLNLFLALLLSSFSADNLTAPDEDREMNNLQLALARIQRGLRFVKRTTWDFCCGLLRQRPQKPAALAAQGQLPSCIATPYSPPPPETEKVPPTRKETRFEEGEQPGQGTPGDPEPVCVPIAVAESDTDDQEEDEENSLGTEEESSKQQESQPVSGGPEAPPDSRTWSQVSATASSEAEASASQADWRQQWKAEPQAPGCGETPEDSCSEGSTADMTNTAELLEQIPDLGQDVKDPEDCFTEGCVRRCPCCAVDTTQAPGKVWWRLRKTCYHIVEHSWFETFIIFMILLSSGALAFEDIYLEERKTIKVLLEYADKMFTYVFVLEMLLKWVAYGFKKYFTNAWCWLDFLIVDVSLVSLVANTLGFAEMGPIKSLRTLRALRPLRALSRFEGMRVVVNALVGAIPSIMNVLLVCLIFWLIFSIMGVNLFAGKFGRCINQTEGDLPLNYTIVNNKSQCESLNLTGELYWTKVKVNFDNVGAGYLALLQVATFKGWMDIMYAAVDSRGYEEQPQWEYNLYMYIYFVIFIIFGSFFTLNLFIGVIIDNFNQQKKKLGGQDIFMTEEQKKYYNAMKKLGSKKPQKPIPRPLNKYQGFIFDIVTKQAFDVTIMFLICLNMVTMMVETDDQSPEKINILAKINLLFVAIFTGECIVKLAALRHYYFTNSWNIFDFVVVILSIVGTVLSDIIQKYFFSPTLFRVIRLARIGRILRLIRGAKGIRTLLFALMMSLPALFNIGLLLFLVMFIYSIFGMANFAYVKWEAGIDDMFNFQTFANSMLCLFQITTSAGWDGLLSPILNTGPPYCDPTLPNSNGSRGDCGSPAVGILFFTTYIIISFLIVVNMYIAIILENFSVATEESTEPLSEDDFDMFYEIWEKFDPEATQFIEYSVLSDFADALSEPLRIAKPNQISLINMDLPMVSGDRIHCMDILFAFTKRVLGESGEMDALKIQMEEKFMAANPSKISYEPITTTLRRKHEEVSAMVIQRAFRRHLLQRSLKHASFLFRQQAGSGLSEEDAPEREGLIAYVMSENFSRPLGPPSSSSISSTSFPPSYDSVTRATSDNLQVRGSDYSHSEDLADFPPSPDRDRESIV
Sequence of Sodium channel protein type 9 subunit alpha (Homo sapiens) (Q15858 whole entry, looked up): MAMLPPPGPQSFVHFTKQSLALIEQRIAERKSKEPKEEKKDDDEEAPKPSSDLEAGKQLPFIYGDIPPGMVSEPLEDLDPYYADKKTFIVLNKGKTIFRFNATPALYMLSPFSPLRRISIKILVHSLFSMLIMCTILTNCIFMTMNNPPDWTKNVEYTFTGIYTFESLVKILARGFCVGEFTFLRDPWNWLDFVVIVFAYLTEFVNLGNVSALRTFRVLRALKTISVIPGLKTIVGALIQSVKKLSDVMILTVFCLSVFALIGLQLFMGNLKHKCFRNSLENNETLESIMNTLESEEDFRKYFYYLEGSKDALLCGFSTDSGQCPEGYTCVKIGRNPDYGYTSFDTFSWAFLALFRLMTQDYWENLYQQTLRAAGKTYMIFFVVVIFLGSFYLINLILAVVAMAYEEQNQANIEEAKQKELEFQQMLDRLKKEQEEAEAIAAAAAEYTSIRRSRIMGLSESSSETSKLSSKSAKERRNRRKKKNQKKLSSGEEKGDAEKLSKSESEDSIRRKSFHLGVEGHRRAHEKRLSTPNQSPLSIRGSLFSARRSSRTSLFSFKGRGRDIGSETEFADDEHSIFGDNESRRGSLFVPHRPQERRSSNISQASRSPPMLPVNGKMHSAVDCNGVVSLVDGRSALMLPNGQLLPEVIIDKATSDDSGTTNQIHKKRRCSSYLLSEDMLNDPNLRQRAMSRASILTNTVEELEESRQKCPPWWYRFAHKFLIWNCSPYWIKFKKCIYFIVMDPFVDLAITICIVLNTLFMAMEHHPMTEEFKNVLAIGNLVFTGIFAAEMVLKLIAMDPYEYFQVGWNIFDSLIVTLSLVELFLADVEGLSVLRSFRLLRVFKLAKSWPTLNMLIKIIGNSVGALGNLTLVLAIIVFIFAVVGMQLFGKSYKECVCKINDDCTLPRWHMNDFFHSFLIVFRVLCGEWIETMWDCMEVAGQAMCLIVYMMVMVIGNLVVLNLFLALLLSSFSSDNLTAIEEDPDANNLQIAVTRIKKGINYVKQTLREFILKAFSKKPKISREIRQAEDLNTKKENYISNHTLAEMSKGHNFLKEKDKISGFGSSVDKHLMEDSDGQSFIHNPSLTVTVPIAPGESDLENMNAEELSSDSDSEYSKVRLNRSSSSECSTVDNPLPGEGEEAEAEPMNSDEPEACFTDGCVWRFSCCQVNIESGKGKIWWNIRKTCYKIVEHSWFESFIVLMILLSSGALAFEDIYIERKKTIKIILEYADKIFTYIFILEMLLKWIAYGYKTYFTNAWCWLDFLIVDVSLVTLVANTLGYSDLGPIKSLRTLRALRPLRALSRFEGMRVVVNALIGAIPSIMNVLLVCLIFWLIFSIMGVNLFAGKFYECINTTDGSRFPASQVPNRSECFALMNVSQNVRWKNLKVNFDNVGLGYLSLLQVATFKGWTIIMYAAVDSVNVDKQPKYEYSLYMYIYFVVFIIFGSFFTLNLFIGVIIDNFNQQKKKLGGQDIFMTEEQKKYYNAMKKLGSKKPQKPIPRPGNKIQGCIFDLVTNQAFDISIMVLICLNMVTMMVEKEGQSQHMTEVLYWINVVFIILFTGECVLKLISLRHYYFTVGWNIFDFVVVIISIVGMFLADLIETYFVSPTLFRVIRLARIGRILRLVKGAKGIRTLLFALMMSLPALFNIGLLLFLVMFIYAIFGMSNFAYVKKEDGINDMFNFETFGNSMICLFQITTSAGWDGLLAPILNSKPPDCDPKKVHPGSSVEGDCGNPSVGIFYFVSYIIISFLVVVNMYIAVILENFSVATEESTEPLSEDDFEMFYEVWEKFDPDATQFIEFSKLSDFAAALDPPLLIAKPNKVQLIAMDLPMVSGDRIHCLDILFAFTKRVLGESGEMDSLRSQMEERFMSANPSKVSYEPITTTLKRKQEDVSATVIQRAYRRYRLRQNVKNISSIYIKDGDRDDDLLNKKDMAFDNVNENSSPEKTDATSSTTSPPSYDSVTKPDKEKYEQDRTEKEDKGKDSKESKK

Regarding `COC[C@@H](NC(C)=O)C(=O)NCc1ccc(Oc2cccc(OC(F)(F)F)c2)cc1`, the V1/2 is -25 mV in data set [1], -84.6 mV in [9] and -48.99 mV in data set [10]. Also, in [2], the inhibition result was “inactive”. Moreover, in [3], the outcome was inactive. Also, the ED50 in data set [4] turned out to be 8.3 mg/kg; in data set [6] it was 5.7 mg/kg. The “inhibition (INH)” value was “Active” in [5] and “Not Active” in data set [12]. This molecule returned an inhibition at 0.5 h in [7] of 16%. Also, the inhibition entry in data set [8] is “Active”. Also, the TD50 at 1 h in data set [11] was determined as 240 mg/kg. Moreover, the Kp at 6 h in data set [13] stood at 1.2.

One may read the inhibition as the change of the read-out against control, counted positive when it falls. As a reminder, the ED50 is the dose at which the effect has come halfway, by size or by number of responders. Higher therefore signals a need for a large dose. Usually TD50 stands for the dose at which the toxic effect under study appears in half of the subjects. High values mean lower toxicity, low ones greater toxicity.
